According to ChEMBL document CHEMBL1828575, “Design, synthesis and antiproliferative activities of biarylolefins based on polyhydroxylated and carbohydrate scaffolds” (Eur J Med Chem, 2011):

How the values were obtained:
Type in all cases: functional
MDA-MB-435 = experiment: Cytotoxicity against human MDA-MB-435 cells assessed as cellular growth at 10 uM after 48 hrs by SRB assay
How it was run: (§1)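 NCI-60 panel lines grown in RPMI 1640 with 5% FBS and 2 mM L-glutamine. Plated at 5000–40,000 cells/well and preincubated 24 h at 37 °C, 5% CO₂, with time-zero plates fixed in TCA. Compounds, dissolved in DMSO and diluted in medium, were applied for 48 h. Cells were TCA-fixed (10% final for adherent, 16% for suspension) and stained with 0.4% SRB in 1% acetic acid. Dye was solubilised in 10 mM Tris base and read at 515 nm; growth was expressed as a percentage of untreated control.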

HL-60(TB) = experiment: Cytotoxicity against human HL-60(TB) cells assessed as cellular growth at 10 uM after 48 hrs by SRB assay
T47D = experiment: Antitumor activity against human T47D cells after 48 hrs by SRB assay
How it was run: (§2)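 NCI60 panel cells grown in RPMI 1640 with 5% FBS and 2 mM L-glutamine, plated at 5000–40,000 cells/well and preincubated 24 h at 37 °C, 5% CO₂. Compound was added from DMSO at five concentrations, 10-fold or 1/2 log dilutions, then incubated 48 h.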

PC-3 = experiment: Antitumor activity against human PC3 cells after 48 hrs by SRB assay; settings: PC-3, 48 h
How it was run: (§3)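 NCI60 panel in RPMI 1640 with 5% FBS and 2 mM L-glutamine. Cells were plated at 5000–40,000/well by doubling time, held 24 h, then time-zero plates were TCA-fixed. Five concentrations (10-fold or half-log dilutions of DMSO stocks) were applied for 48 h at 37 °C, 5% CO2. Cells were fixed with cold TCA (10% final adherent, 16% suspension) and stained with 0.4% SRB. Bound dye was dissolved in 10 mM Tris and read at 515 nm. GI50, TGI and LC50 were calculated per line.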

OVCAR-8 [1] = experiment: Antitumor activity against human OVCAR8 cells after 48 hrs by SRB assay; settings: OVCAR-8, 48 h; how it was run: as §3
SN12C = experiment: Antitumor activity against human SN12C cells after 48 hrs by SRB assay; how it was run: as §2
CAKI-1 = experiment: Cytotoxicity against human Caki1 cells assessed as cellular growth at 10 uM after 48 hrs by SRB assay
How it was run: (§4)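 NCI60 single-dose screen of cells in RPMI 1640 with 5% FBS and 2 mM L-glutamine, preincubated 24 h at 37 °C, 5% CO₂. Cells were then exposed 48 h to compound added from DMSO stock. TCA-fixed, stained with 0.4% SRB in 1% acetic acid, dye solubilised in 10 mM Tris base and read at 515 nm. Growth is given as percent of untreated control.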

OVCAR-8 [2] = experiment: Cytotoxicity against human OVCAR8 cells assessed as cellular growth at 10 uM after 48 hrs by SRB assay; how it was run: as §1
NCI-H460 = experiment: Cytotoxicity against human NCI-H460 cells assessed as cellular growth at 10 uM after 48 hrs by SRB assay; how it was run: as §1
MDA-MB-468 = experiment: Antitumor activity against human MDA-MB-468 cells after 48 hrs by SRB assay; settings: MDA-MB-468, 48 h; how it was run: as §3
SR = experiment: Antitumor activity against human SR cells after 48 hrs by SRB assay; how it was run: as §2
EKVX = experiment: Antitumor activity against human EKVX cells after 48 hrs by SRB assay; how it was run: as §3
U-251 = experiment: Cytotoxicity against human U251 cells assessed as cellular growth at 10 uM after 48 hrs by SRB assay; how it was run: as §1
HT-29 = experiment: Cytotoxicity against human HT-29 cells assessed as cellular growth at 10 uM after 48 hrs by SRB assay; how it was run: as §4
CCRF-CEM = experiment: Antitumor activity against human CCRF-CEM cells after 48 hrs by SRB assay; how it was run: as §3
786-0 = experiment: Antitumor activity against human 786-0 cells after 48 hrs by SRB assay; settings: 786-0, 48 h; how it was run: as §3
NCI-H522 = experiment: Antitumor activity against human NCI-H522 cells after 48 hrs by SRB assay; settings: NCI-H522, 48 h; how it was run: as §3
SF-268 = experiment: Cytotoxicity against human SF268 cells assessed as cellular growth at 10 uM after 48 hrs by SRB assay; how it was run: as §1
DU-145 = experiment: Antitumor activity against human DU145 cells after 48 hrs by SRB assay; settings: DU-145, 48 h; how it was run: as §3
LOX IMVI [3] = experiment: Antitumor activity against human LOXIMVI cells after 48 hrs by SRB assay; how it was run: as §3
SNB-19 = experiment: Antitumor activity against human SNB19 cells after 48 hrs by SRB assay; settings: SNB-19, 48 h; how it was run: as §2
LOX IMVI [4] = experiment: Cytotoxicity against human LOXIMVI cells assessed as cellular growth at 10 uM after 48 hrs by SRB assay; how it was run: as §4
OVCAR-4 = experiment: Antitumor activity against human OVCAR4 cells after 48 hrs by SRB assay; settings: OVCAR-4, 48 h; how it was run: as §3
[5] = read-out: LC50 (the source's name)
[6] = read-out: pLC50 (the source's name) (converted)

## COc1cc(/C(=C2\O[C@@H]([C@H]3COC(C)(C)O3)[C@H]3OC(C)(C)O[C@@H]23)c2ccc3ccccc3c2)cc(OC)c1OC
MDA-MB-435
  Activity: 26.19%
HL-60(TB)
  Activity: 59.17%
T47D; read-out: GI50
  GI50: 3.45 µM
T47D; [5]
  CC50: > 100 µM
T47D; read-out: TGI
  TGI: 40.6 µM
T47D; read-out: pGI50 (converted)
  GI50: 3.47 µM
T47D; [6]
  CC50: > 100 µM
T47D; read-out: pTGI (converted)
  TGI: 40.7 µM
PC-3; read-out: GI50
  GI50: 5.71 µM
PC-3; [5]
  CC50: > 100 µM
PC-3; read-out: TGI
  TGI: > 100 µM
PC-3; read-out: pGI50 (converted)
  GI50: 5.75 µM
PC-3; [6]
  CC50: > 100 µM
PC-3; read-out: pTGI
  TGI: > 100 µM
OVCAR-8 [1]; read-out: GI50
  GI50: 3.69 µM
OVCAR-8 [1]; [5]
  CC50: > 100 µM
OVCAR-8 [1]; read-out: TGI
  TGI: > 100 µM
OVCAR-8 [1]; read-out: pGI50 (converted)
  GI50: 4.37 µM
OVCAR-8 [1]; [6]
  CC50: > 100 µM
OVCAR-8 [1]; read-out: pTGI
  TGI: > 100 µM
SN12C; read-out: GI50
  GI50: 3.65 µM
SN12C; [5]
  CC50: > 100 µM
SN12C; read-out: TGI
  TGI: > 100 µM
SN12C; read-out: pGI50 (converted)
  GI50: 3.16 µM
SN12C; [6]
  CC50: > 100 µM
SN12C; read-out: pTGI
  TGI: > 100 µM
CAKI-1
  Activity: 38.73%
OVCAR-8 [2]
  Activity: 18.91%
NCI-H460
  Activity: 43.38%
MDA-MB-468; read-out: GI50
  GI50: 4.02 µM
MDA-MB-468; [5]
  CC50: > 100 µM
MDA-MB-468; read-out: TGI
  TGI: 21.1 µM
MDA-MB-468; read-out: pGI50 (converted)
  GI50: 3.98 µM
MDA-MB-468; [6]
  CC50: > 100 µM
MDA-MB-468; read-out: pTGI (converted)
  TGI: 20.9 µM
SR; read-out: GI50
  GI50: > 100 µM
SR; [5]
  CC50: > 100 µM
SR; read-out: TGI
  TGI: > 100 µM
SR; read-out: pGI50 (converted)
  GI50: 100 µM
SR; [6]
  CC50: > 100 µM
SR; read-out: pTGI
  TGI: > 100 µM
EKVX; read-out: GI50
  GI50: 5.59 µM
EKVX; [5]
  CC50: > 100 µM
EKVX; read-out: TGI
  TGI: > 100 µM
EKVX; read-out: pGI50 (converted)
  GI50: 5.62 µM
EKVX; [6]
  CC50: > 100 µM
EKVX; read-out: pTGI
  TGI: > 100 µM
U-251
  Activity: 18%
HT-29
  Activity: 40.98%
CCRF-CEM; read-out: GI50
  GI50: 48.3 µM
CCRF-CEM; [5]
  CC50: > 100 µM
CCRF-CEM; read-out: TGI
  TGI: > 100 µM
CCRF-CEM; read-out: pGI50 (converted)
  GI50: 47.9 µM
CCRF-CEM; [6]
  CC50: > 100 µM
CCRF-CEM; read-out: pTGI
  TGI: > 100 µM
786-0
  GI50: 2.3 µM
  LC50: 8.6 µM
  TGI: 4.47 µM
NCI-H522
  GI50: 2.26 µM
  TGI: 6.54 µM
NCI-H522; [5]
  CC50: > 100 µM
SF-268
  Activity: -16.94%
DU-145; read-out: GI50
  GI50: 4.33 µM
DU-145; [5]
  CC50: > 100 µM
DU-145; read-out: TGI
  TGI: > 100 µM
DU-145; read-out: pGI50 (converted)
  GI50: 4.37 µM
DU-145; [6]
  CC50: > 100 µM
DU-145; read-out: pTGI (converted)
  TGI: > 100 µM
LOX IMVI [3]
  GI50: 3.39 µM
  TGI: 19.8 µM
LOX IMVI [3]; [5]
  CC50: > 100 µM
SNB-19
  GI50: 2.49 µM
  TGI: 6.08 µM
SNB-19; [5]
  CC50: > 100 µM
LOX IMVI [4]
  Activity: 46.36%
OVCAR-4; read-out: GI50
  GI50: 2.82 µM
OVCAR-4; [5]
  CC50: > 100 µM
OVCAR-4; read-out: TGI
  TGI: 6.02 µM
OVCAR-4; read-out: pGI50 (converted)
  GI50: 14.1 µM
OVCAR-4; [6]
  CC50: > 100 µM
OVCAR-4; read-out: pTGI (converted)
  TGI: 11 µM
